# Published values collected from several papers.
# Compare with care: the assays were run in different laboratories.
Compound,test system,setting,endpoint,result
CN(C)C(=O)c1cc2cnc(Nc3ccc(-c4ccc5c(=O)cc(N6CCOCC6)oc5c4)cc3)nc2n1C1CCCC1.Cl,"BALB/c mouse, plasma","oral, 20 mg/kg",Vd/F,17.7 L/kg
C=CCn1c(=O)c2cnc(Nc3ccc(N4CCN(C)CC4)cc3)nc2n1-c1ccc2c(n1)[C@@](O)(CC)CC2,"mouse, plasma","intravenous, 3 mg/kg",Vd,3.4 L/kg
NCc1cc2c(cc1F)C(=O)N(C1CCC(=O)NC1=O)C2 (centres unmarked),"male CD-1 mouse, plasma","intravenous, 1 mg/kg",Vd,6.5 L/kg
C[C@@H]1COCCN1c1cc(=O)n2c(n1)N(Cc1cncc(Cl)c1)[C@H](C(F)(F)F)CC2,"C57BL/6 mouse, plasma","intraperitoneal, 10 mg/kg, single dose",Vd,7.05 L/kg
OCc1nc2ccc(NCc3ccc(C(F)(F)F)cc3)cc2[nH]1,"male BALB/c mouse, plasma","intravenous, 1 mg/kg",Vd,4 L/kg
O=C1CCC(N2Cc3cc(CO)c(F)cc3C2=O)C(=O)N1 (centres unmarked),"male CD-1 mouse, plasma","intravenous, 1 mg/kg",Vd,2.8 L/kg
CCCC[C@@H](NC(=O)[C@@H](Cc1cn(C(=O)OC)c2ccccc12)NC(=O)[C@H](CC(C)(C)C)NC(=O)N1[C@H](C)CCC[C@@H]1C)C(=O)O,"male CD-1 mouse, plasma","intravenous, 3 mg/kg",Vd,6.6 L/kg
COCC(=O)N1CCc2[nH]c3c(Cl)c(Cl)ccc3c2[C@@H]1C,"C57BL/6 mouse, blood","intravenous, 1 mg/kg",Vd,1.23 L/kg
Cc1nc2ccc(OCc3ccc(C(F)(F)F)cc3)cc2[nH]1,"male BALB/c mouse, plasma","oral, 10 mg/kg",Vd/F,7.35 L/kg
CC(C)(C)c1sc2ncnc(Oc3c(F)cccc3OC(F)(F)F)c2c1-c1ccc(Cl)cc1,"mouse, plasma","intravenous, 1 mg/kg",Vd,1.3 L/kg
CC(C)[C@@H](CS(=O)(=O)C(C)C)N1C(=O)[C@@](C)(CC(=O)O)C[C@H](c2cccc(Cl)c2)[C@H]1c1ccc(Cl)cc1,"FVB mouse, plasma","oral, 20 mg/kg, single dose",Vd/F,12.2 L/kg
